Data as given in article PMC7113734 (Antiviral Research, 2016).
Like-named read-outs stand apart in the source and are kept apart here.

Legend:
wild type HIV-1 RT = wild type HIV-1 RT (Human immunodeficiency virus type 1 group M subtype B, UniProt P04585); test: Biochemical RT inhibition assay
[1] = system: HL2/3 cells expressing HIV-1 gp120 and gp41 fusing with HeLa-CD4-LTR-β-gal cells; test: Fusion inhibition assay; format: cell-based; conditions: Human immunodeficiency virus 1, HL2/3, read-out: Fusion inhibition EC50 ± SD
Outline: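 HeLa-CD4-LTR-β-Gal cells incubated with test compound for 1 h at 37°C/5% CO2, then co-cultured 48 h with HL2/3 cells. Cells lysed and β-galactosidase expression measured by chemiluminescent Gal-Screen.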

hERG = hERG (Homo sapiens, UniProt Q12809); test: Standard hERG test for cardiotoxicity
Sequence of hERG (Q12809 whole entry): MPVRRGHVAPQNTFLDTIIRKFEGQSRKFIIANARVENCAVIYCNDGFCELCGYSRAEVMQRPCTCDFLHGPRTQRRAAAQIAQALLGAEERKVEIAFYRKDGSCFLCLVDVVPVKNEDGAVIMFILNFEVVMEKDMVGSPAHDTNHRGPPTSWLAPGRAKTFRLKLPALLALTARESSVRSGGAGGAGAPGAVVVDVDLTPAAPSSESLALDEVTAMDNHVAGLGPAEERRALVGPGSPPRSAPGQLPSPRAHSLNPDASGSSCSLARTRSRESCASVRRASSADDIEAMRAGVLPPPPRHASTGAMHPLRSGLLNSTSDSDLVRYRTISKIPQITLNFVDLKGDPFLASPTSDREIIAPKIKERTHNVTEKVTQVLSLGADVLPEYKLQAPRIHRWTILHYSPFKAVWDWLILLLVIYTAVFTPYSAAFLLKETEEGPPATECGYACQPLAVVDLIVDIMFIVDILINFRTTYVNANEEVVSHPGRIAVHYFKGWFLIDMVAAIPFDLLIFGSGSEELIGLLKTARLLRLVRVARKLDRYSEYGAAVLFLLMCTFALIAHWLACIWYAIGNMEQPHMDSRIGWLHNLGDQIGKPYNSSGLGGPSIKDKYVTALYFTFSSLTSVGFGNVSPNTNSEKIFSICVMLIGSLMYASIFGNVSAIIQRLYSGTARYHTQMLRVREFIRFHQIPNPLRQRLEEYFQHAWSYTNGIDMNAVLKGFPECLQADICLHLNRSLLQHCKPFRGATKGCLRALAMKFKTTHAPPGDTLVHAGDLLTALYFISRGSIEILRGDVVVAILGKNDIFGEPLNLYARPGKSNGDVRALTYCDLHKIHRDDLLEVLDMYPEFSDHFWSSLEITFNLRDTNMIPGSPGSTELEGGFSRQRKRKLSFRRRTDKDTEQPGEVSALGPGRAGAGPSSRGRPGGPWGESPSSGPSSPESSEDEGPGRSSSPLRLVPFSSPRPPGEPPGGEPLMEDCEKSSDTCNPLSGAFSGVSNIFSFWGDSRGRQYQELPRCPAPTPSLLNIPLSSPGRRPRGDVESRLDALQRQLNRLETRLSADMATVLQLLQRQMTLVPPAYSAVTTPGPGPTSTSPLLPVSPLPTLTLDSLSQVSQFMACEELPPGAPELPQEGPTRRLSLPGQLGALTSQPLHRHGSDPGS

[2] = system: IIIB strain of HIV-1 in CEM-SS cells; test: Combination drug interaction evaluation; format: cell-based
Outline: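 CEM-SS cells infected with HIV-1 IIIB; inhibition of cytopathic effect measured for the test compound in two-drug combinations with known anti-HIV agents. Efficacy and toxicity analysed by Prichard–Shipman MacSynergy II. Expected additive inhibition computed from each agent's single-agent dose–response; inhibition above expected at each concentration calculated at 95%, 99% and 99.9% confidence. −99 to −51 μM2% scored antagonistic; <−100 highly antagonistic.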

cytochrome P450 enzymes = test: Inhibition of cytochrome P450 enzymes; format: in vitro ADME
HIV strain 92US727 = test: Cell-to-cell virus transmission assay in fresh human PBMCs; format: cell-based, HIV-1
Outline: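 HIV-infected fresh human PBMCs treated 3 days with six concentrations of test compound. Passaged every 3 days for three passages at fixed compound concentration; 80% of culture volume replaced with fresh compound-containing medium and uninfected cells. Cell-free supernatants collected on sub-culture days for RT activity and extracellular p24 antigen. TCID50 per passage by endpoint dilution.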

in vitro = conditions: human, CC50 (cytotoxic concentration), fresh human PBMCs
[3] = system: clinical HIV-1 subtype B virus 92US723; test: Antiviral activity with added serum proteins in fresh human PBMCs; format: cell-based; conditions: 50% human serum, AAGP or HSA vs medium only
HIVIIIB = test: Cell-to-cell virus transmission assay in CEM-SS cells; format: cell-based, HIV-1
HIV-1IIIB [4] = test: Drug-resistant virus selection by serial dose escalation; format: cell-based; conditions: fourteen passages, CEM-SS cells
HIV-1 protease = HIV-1 protease (Human immunodeficiency virus type 1 group M subtype B, UniProt P04585); test: HIV-1 protease inhibition assay; format: biochemical
[5] = system: drug-resistant HIV-1 strains; test: Antiviral activity against drug-resistant HIV-1 strains in MT-4; format: cell-based; conditions: MT-4
HIV-1 integrase = HIV-1 integrase (Human immunodeficiency virus type 1 group M subtype B, UniProt P04585); test: HIV-1 integrase inhibition assay; format: biochemical
Pharmacokinetics in rats = format: in vivo; conditions: male, Sprague-Dawley, rat, plasma, po, 1000 mg/kg
Outline: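 Male Sprague-Dawley rats, n = 3 per route. Prodrug given as IV bolus (50 mg/kg, 12.5 mg/mL in 5% DMSO/50% PEG300 in saline) or PO (1000 mg/kg, […] in 2% CMC suspension). Blood sampled over 24 h into sodium fluoride plus citric acid, kept on wet ice <10 min, then centrifuged at 4 °C. Plasma stored at −80 °C; prodrug and active metabolite quantified by UPLC-MS/MS (prodrug LLOQ 0.10 ng/mL).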

[6] = system: HIV attachment to HeLa-CD4-LTR-β-gal cells; test: Attachment inhibition assay; format: cell-based, HIV-1; conditions: Human immunodeficiency virus 1, read-out: Attachment inhibition EC50 ± SD
HIV-1IIIB [7] = test: Antiviral activity with added serum proteins in CEM-SS cells; format: cell-based
[8] = system: drug resistant clinical HIV isolates; test: Antiviral activity against drug-resistant HIV-1 in PBMCs; format: cell-based; conditions: Human immunodeficiency virus 1, PBMC
[9] = system: influenza A virus type H1N1; test: DMID antiviral screening, influenza A; format: cell-based
MT-4 cells = test: Toxicity to MT-4 cells; format: cell-based; conditions: all assays

Structure (SMILES): NC(=O)CCNC(=O)c1ccccc1S [MDH-1-38, N-(3-amino-3-oxopropyl)-2-mercaptobenzamide]
- EC50 (wild type HIV-1 RT): > 100 µM
- EC50 [1]: 83.3 ± 26.4 µM
- hERG test for cardiotoxicity (hERG): negative
- mean synergy volume ([2]; in combination with amprenavir): 101 ± 61 μM^2%
- mean synergy volume ([2]; in combination with dolutegravir): 95.7 ± 44.3 μM^2%
- mean synergy volume ([2]; in combination with enfuviritide): 80.8 ± 32.9 μM^2%
- mean synergy volume ([2]; in combination with lopinavir): 108 ± 64.5 μM^2%
- mean synergy volume ([2]; in combination with nelfinavir): 498 ± 288 μM^2%
- mean synergy volume ([2]; in combination with ritonavir): 282 ± 111 μM^2%
- inhibition of cytochrome P450 enzymes (cytochrome P450 enzymes): neither NS1040 nor MDH-1-38 had significant inhibitory activity
- RT (HIV strain 92US727; Passage 1, 3.25 μM): 216 cpm
- TCID50/mL (HIV strain 92US727; Passage 1, 3.25 μM): 3.75 × 10^2 TCID50/mL
- p24 (HIV strain 92US727; Passage 1, 3.25 μM): 816 pg/mL
- RT (HIV strain 92US727; Passage 2, 3.25 μM): 730 cpm
- TCID50/mL (HIV strain 92US727; Passage 2, 3.25 μM): 4.90 × 10^3 TCID50/mL
- p24 (HIV strain 92US727; Passage 2, 3.25 μM): 2642 pg/mL
- RT (HIV strain 92US727; Passage 3, 3.25 μM): 11,080 cpm
- TCID50/mL (HIV strain 92US727; Passage 3, 3.25 μM): 2.17 × 10^4 TCID50/mL
- p24 (HIV strain 92US727; Passage 3, 3.25 μM): 55,429 pg/mL
- CC50 (in vitro): > 231 µM
- change in antiviral activity with serum protein additives [3]: no significant change in antiviral activity
- RT (HIVIIIB; Passage 1, 2 μM): 22 cpm
- TCID50/mL (HIVIIIB; Passage 1, 2 μM): 0 TCID50/mL
- p24 (HIVIIIB; Passage 1, 2 μM): 619 pg/mL
- RT (HIVIIIB; Passage 2, 2 μM): 185 cpm
- TCID50/mL (HIVIIIB; Passage 2, 2 μM): 2.46 × 10^5 TCID50/mL
- p24 (HIVIIIB; Passage 2, 2 μM): 28,255 pg/mL
- RT (HIVIIIB; Passage 3, 2 μM): 2820 cpm
- TCID50/mL (HIVIIIB; Passage 3, 2 μM): 2.41 × 10^4 TCID50/mL
- p24 (HIVIIIB; Passage 3, 2 μM): 394,996 pg/mL
- selection of resistant virus (HIV-1IIIB [4]): did not result in resistance
- EC50 (HIV-1 protease): > 100 µM
- EC50 ([5]; Human immunodeficiency virus 1, read-out: Mean EC50 ± SD, AZT- and NNRTI-resistant, RT 4xAZT/L100I): 3.59 ± 1.25 µM
- EC50 ([5]; Human immunodeficiency virus 1, read-out: Mean EC50 ± SD, AZT- and NNRTI-resistant, RT 4xAZT/Y181C): 4.87 ± 0.22 µM
- EC50 ([5]; Human immunodeficiency virus 1, read-out: Mean EC50 ± SD, AZT-resistant, RT 4xAZT (D67N/K70R/T215Y/K219Q)): 3.31 ± 2.2 µM
- EC50 ([5]; Human immunodeficiency virus 1, read-out: Mean EC50 ± SD, Atazanavir-resistant, PR I50L): 0.82 ± 0.37 µM
- EC50 ([5]; Human immunodeficiency virus 1, read-out: Mean EC50 ± SD, Didanosine-resistant, RT L74V): 3.93 ± 2.33 µM
- EC50 ([5]; Human immunodeficiency virus 1, read-out: Mean EC50 ± SD, Enfuviritide-resistant, Env V38A/N126K): 7.09 ± 0.03 µM
- EC50 ([5]; Human immunodeficiency virus 1, read-out: Mean EC50 ± SD, Indinavir-, Ritonavir-resistant, PR I84V): 2.54 ± 0.93 µM
- EC50 ([5]; Human immunodeficiency virus 1, read-out: Mean EC50 ± SD, Indinavir-, Ritonavir-resistant, PR V82A): 10.3 ± 5.34 µM
- EC50 ([5]; Human immunodeficiency virus 1, read-out: Mean EC50 ± SD, Indinavir-, Ritonavir-resistant, PR V82F/I84V): 4.1 ± 0.47 µM
- EC50 ([5]; Human immunodeficiency virus 1, read-out: Mean EC50 ± SD, Lamivudine-resistant, RT M184V): 2.7 ± 1.52 µM
- EC50 ([5]; Human immunodeficiency virus 1, read-out: Mean EC50 ± SD, NNRTI-resistant, RT K103N/Y181C): 8.03 ± 1.45 µM
- EC50 ([5]; Human immunodeficiency virus 1, read-out: Mean EC50 ± SD, NNRTI-resistant, RT K103N): 3.97 ± 1.31 µM
- EC50 ([5]; Human immunodeficiency virus 1, read-out: Mean EC50 ± SD, NNRTI-resistant, RT L100I): 1.22 ± 0.01 µM
- EC50 ([5]; Human immunodeficiency virus 1, read-out: Mean EC50 ± SD, NNRTI-resistant, RT V106A): 2.74 ± 2.17 µM
- EC50 ([5]; Human immunodeficiency virus 1, read-out: Mean EC50 ± SD, NNRTI-resistant, RT V108I): 3.84 ± 1.6 µM
- EC50 ([5]; Human immunodeficiency virus 1, read-out: Mean EC50 ± SD, NNRTI-resistant, RT V179D): 3.57 ± 1.81 µM
- EC50 ([5]; Human immunodeficiency virus 1, read-out: Mean EC50 ± SD, NNRTI-resistant, RT Y181C): 3.99 ± 1.59 µM
- EC50 ([5]; Human immunodeficiency virus 1, read-out: Mean EC50 ± SD, NNRTI-resistant, RT Y188C): 3.37 ± 2.15 µM
- EC50 ([5]; Human immunodeficiency virus 1, read-out: Mean EC50 ± SD, Raltegravir-resistant, IN Q148H/G140S): 3.39 ± 2.15 µM
- EC50 ([5]; Human immunodeficiency virus 1, read-out: Mean EC50 ± SD, Saquinavir-resistant, PR G48V/L90M): 1 ± 0.34 µM
- EC50 ([5]; Human immunodeficiency virus 1, read-out: Mean EC50 ± SD, Tenofovir-resistant, RT K65R): 4.29 ± 0.64 µM
- EC50 (HIV-1 integrase): > 100 µM
- bioavailability (Pharmacokinetics in rats): 64%
- EC50 [6]: 44.4 ± 7.21 µM
- fold decrease in potency (HIV-1IIIB [7]; in the presence of 50% human AB serum): ~4.5 fold
- fold decrease in potency (HIV-1IIIB [7]; in the presence of HSA (10 mg/mL)): 4.5 fold
- EC50 ([8]; read-out: PBMC/HIV-1 EC50 ± SD, Multi-drug resistant AD. MDR): 10.6 ± 6.95 µM
- EC50 ([8]; read-out: PBMC/HIV-1 EC50 ± SD, Multi-drug resistant MDR769): 3.5 ± 1.45 µM
- EC50 ([8]; read-out: PBMC/HIV-1 EC50 ± SD, NNRTI-resistant A17R): 11.4 ± 8.47 µM
- EC50 ([8]; read-out: PBMC/HIV-1 EC50 ± SD, NNRTI-resistant N119): 2.58 ± 2.52 µM
- EC50 ([8]; read-out: PBMC/HIV-1 EC50 ± SD, PI-resistant 144-44): 9.78 ± 8.23 µM
- EC50 ([8]; read-out: PBMC/HIV-1 EC50 ± SD, PI-resistant 1002-60): 2.04 ± 1.03 µM
- EC50 ([8]; read-out: PBMC/HIV-1 EC50 ± SD, PI-resistant 1022-48): 0.98 ± 0.64 µM
- EC50 ([8]; read-out: PBMC/HIV-1 EC50 ± SD, PI-resistant 1026-60): 2.67 ± 0.4 µM
- EC50 ([8]; read-out: PBMC/HIV-1 EC50 ± SD, PI-resistant 1064-52): 3.06 ± 0.28 µM
- EC50 ([8]; read-out: PBMC/HIV-1 EC50 ± SD, Wild Type 92US727): 3.32 ± 1.95 µM
- antiviral activity [9]: failed to show any activity
- non-toxic up to high test concentration (MT-4 cells): > 100 µM
